From PubChem BioAssay come the findings set out here.

The nature of test [1]: Her2 expression decrease, cell viability multiplex – SKBR3 breast tumor cells, AlphaScreen, ATP viability, primary screen (AID 461;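 active = Her2 level under about 52% in both replicate screens, with viability over 70% of control, limit read from the data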;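 for Her2 level: lower value means less Her2 protein in the cells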;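 for viability: percent of carrier control wells set as 100% viability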). The settings on record: SKBR3 Her2 protein level, 18-24 h, measured here: SKBR3 viability, ATP luminescence, at 10 µM.
In test [2] the target is Receptor tyrosine-protein kinase erbB-2 (Homo sapiens) (UniProt P04626). The test is described as above. The settings on record: 18-24 h, at 10 µM, stronger effect = lower value.
Receptor tyrosine-protein kinase erbB-2 (Homo sapiens), sequence (P04626 whole entry, looked up): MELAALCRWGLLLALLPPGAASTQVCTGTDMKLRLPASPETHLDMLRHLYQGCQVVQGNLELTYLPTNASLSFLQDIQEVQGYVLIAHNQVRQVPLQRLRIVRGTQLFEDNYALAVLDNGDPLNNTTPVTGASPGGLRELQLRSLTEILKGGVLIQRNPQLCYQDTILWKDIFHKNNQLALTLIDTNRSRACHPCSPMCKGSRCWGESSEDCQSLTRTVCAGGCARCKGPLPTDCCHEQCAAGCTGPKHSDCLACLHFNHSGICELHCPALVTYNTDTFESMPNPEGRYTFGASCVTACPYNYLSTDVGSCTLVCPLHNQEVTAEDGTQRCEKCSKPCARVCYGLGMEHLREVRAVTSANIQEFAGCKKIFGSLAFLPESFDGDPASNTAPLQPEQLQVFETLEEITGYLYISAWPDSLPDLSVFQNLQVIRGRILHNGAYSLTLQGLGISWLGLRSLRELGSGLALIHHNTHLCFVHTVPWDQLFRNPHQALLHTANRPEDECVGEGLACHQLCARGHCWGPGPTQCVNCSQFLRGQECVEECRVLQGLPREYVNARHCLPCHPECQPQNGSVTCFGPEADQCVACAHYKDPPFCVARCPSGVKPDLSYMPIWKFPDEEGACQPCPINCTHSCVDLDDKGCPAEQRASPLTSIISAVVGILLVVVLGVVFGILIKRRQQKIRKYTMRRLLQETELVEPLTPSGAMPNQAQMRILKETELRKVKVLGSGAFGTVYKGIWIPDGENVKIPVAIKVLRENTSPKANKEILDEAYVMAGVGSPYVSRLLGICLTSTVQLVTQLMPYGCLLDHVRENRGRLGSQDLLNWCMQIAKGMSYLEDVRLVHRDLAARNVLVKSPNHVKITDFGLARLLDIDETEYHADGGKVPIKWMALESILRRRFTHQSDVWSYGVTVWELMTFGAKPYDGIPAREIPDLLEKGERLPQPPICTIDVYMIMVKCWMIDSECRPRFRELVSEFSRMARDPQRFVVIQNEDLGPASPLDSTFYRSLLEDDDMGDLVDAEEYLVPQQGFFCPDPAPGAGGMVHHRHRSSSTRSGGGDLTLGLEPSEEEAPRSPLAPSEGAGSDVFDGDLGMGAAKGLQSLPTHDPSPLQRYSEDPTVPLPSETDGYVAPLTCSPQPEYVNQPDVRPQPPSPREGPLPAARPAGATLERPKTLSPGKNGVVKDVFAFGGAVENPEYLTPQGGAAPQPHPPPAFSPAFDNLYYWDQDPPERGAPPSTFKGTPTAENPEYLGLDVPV
Test [3] is described as follows: reduced viability of SK-BR-3 breast cancer cells – cell-based, 24 h, human, pilot screen (AID 572;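 active = viability at or below 10% of carrier control in both of two separate runs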;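 note: compound exposure lasted between 18 and 24 h rather than exactly 24 h; 100% = carrier-treated control wells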). The settings on record: SK-BR-3 viability, CellTiter-Glo luminescence, at 10 µM, stronger effect = lower value.
A short description of test [4]: HUVEC growth inhibition – cell-based, human, primary screen (AID 575).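 Note: 100% = median of untreated cell wells with 0.1% DMSO on each plate.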 The settings on record: HUVEC proliferation, CellTiter-Glo luminescence, 72 h; at 10 µM; stronger effect = lower value. In outline:
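Material: primary human umbilical vein endothelial cells / Schedule: 72 h exposure, 37 °C, 5% CO2, 30 min RT equilibration / Signal: ATP-based CellTiter-Glo luminescent read / Read-out basis: percent of median DMSO-control luminescence / Control set: 32 DMSO-only cell-control wells (high), 32 MePR drug-control wells (low) per plate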
A general note: ATP-based viability assays read luminescence as a measure of living cells.

Test [5] is described as follows: H69AR cell proliferation blockers – human, duplicate replicates, primary screen (AID 580;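 active = viability at or under a set limit in both replicates, limit being median viability minus 3 SD, cut at about 48% in these data, passing the limit was not always enough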;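 note: 100% = mean luminescence of untreated wells and 0% = no signal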). The settings on record: H69AR lung tumor cells viability, ATP luminescence, 72 h; at 10 µM; stronger effect = lower value.
Test [6] in a line: MRP1 drug-resistance reversers in H69AR cells – cell-based, doxorubicin co-treatment, pilot screen (AID 601;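 active = viability loss from added drug above about 55%, and viability with drug at most 40%, in both replicates, limit read from the data, passing the limit was not always enough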). To be noted: CellTiter-Glo, 72 h, at 10 µM; for differential viability (reversal): stronger effect = higher value.
Test [7] in a line: yeast transport mutant growth inhibition pilot in 384-well plates, post-Golgi transport modulator project (AID 636; in the data active = inhibition above about 31%). The settings on record: absorbance 615 nm, about 18 h, stronger effect = higher value.
A short description of test [8]: growth suppression of yeast trafficking mutant, preliminary HTS, modulators of trafficking downstream of Golgi apparatus project, 1536-format plate, OD 615 nm (AID 637; in the data active = inhibition above about 30%). To be noted: yeast transport mutant growth, absorbance 615 nm, 18 h; stronger effect = higher value.
[9] abbreviates: H69AR cells + 2 uM doxorubicin, measured here: viability with 2 uM doxorubicin, stronger effect = lower value.
Setting [10] is: H69AR cells, compound alone cytotoxicity.

The structures appear in SMILES notation. Calls of active or inactive are those of the source.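 Rule for the calls, unless noted: active = viability at or below 30% in both replicate assays; inconclusive = viability at or below 30% in just one of the two assays; inactive = the rest.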

As a reminder, the viability is a read-out of living cells in per cent, often relative to untreated cells. What is called inhibition is the drop in the measured response relative to a control, in per cent. Take `CCCCCc1c(O)nc(SCC(=O)NCC2CCCO2)[nH]c1=O` (stereo not given): the viability in test [1] was 96%; in test [3], 96% (inactive); in test [4], 96.9% (inactive); in test [5], 105% (inactive); in test [6] (setting [9]), 93%; in test [6] (setting [10]) it was 105%. The Her2 level in test [2] was 110% (inactive). Moreover, in test [6] (H69AR cells + 2 uM doxorubicin), the differential viability (reversal) is 12.2% (inactive). Besides, the inhibition is 0% (inactive) in test [7] and -3.81% (inactive) in test [8].
As to `O=C(CSc1nc2[nH]ncc2c(=O)n1-c1ccccc1Br)NCc1ccco1`, the viability is 100% in test [1]; 100% (inactive) in test [3]; 95% (inactive) in test [4]; 82.9% (inactive) in test [5]; 77.8% in test [6] (setting [9]); 82.9% in test [6] (setting [10]). Also, the Her2 level in test [2] was 80.5% (inactive). Besides, the differential viability (reversal) in test [6] (H69AR cells + 2 uM doxorubicin) is 5.05% (inactive). Besides, the inhibition in test [7] was -4.61% (inactive); in test [8], -1.77% (inactive).
Consider `O=C(O)CCc1ccc(-c2ccc(Br)cc2)n1CC(=O)O`, for which the viability in test [1] was 102%; in test [3], 102% (inactive); in test [4] it was 91.9% (inactive); in test [5], 101% (inactive); in test [6] (setting [9]), 98%; in test [6] (setting [10]) it was 101%. Further, the Her2 level in test [2] was 102% (inactive). Further, the differential viability (reversal) in test [6] (H69AR cells + 2 uM doxorubicin) was 2.92% (inactive). The inhibition in test [7] was -0.51% (inactive); in test [8], -3.67% (inactive).
As to `CCOc1ccc(C(=O)CN2CCN(S(=O)(=O)c3ccc(OC)cc3)CC2)cc1`, the viability is 99.5% in test [1]; 99.5% (inactive) in test [3]; 91.2% (inactive) in test [4]; 86.7% (inactive) in test [5]; 94.7% in test [6] (setting [9]); 86.7% in test [6] (setting [10]). The Her2 level in test [2] is 88% (inactive). For the same compound, the differential viability (reversal) in test [6] (H69AR cells + 2 uM doxorubicin) was -8.05% (inactive). The values for the inhibition in test [7] and in test [8] were -3.68% (inactive) and -8.33% (inactive), respectively.
For the compound `Cc1ccccc1N1OC2C(=O)N(c3ccc(F)cc3)C(=O)C2C1c1ccccn1` (stereo not given), the viability was 130% in test [1]; 130% (inactive) in test [3]; 115% (inactive) in test [4]; 91.4% (inactive) in test [5]; 81.5% in test [6] (setting [9]); 91.4% in test [6] (setting [10]). In addition, the Her2 level in test [2] is 116% (inactive). Moreover, in test [6] (H69AR cells + 2 uM doxorubicin), the differential viability (reversal) is 9.9% (inactive). Further, the inhibition in test [7] was -5.58% (inactive); in test [8] it was -2.86% (inactive).
On to `CN(C)c1ccc(NC(=O)c2cc3c(=O)n4ccccc4nc3n2C)cc1`, for which the viability in test [1] was 87.5%; in test [3], 87.5% (inactive); in test [4], 97.8% (inactive); in test [5], 80.3% (inactive); in test [6] (setting [9]), 83.8%; in test [6] (setting [10]), 80.3%. In test [2], the Her2 level was 72.5% (inactive). In addition, the differential viability (reversal) in test [6] (H69AR cells + 2 uM doxorubicin) is -3.47% (inactive). Moreover, the inhibition in test [7] is -0.54% (inactive); in test [8] it was 14.1% (inactive).
Consider `Cc1cccc(NC(=O)CCN2CCN(C/C=C/c3ccccc3)CC2)c1`, for which the viability was 87.5% in test [1]; 87.5% (inactive) in test [3]; 66% (inactive) in test [4]; 86.3% (inactive) in test [5]; 96.1% in test [6] (setting [9]); 86.3% in test [6] (setting [10]). Also, in test [2], the Her2 level is 84.5% (inactive). Also, the differential viability (reversal) in test [6] (H69AR cells + 2 uM doxorubicin) is -9.71% (inactive). For the same compound, the results for the inhibition in test [7] and in test [8] were -2.53% (inactive) and 3.23% (inactive), respectively.
As for `CCOC(=O)Nc1cc(OCC)c(NC(=O)C2CC2)cc1OCC`, the viability in test [1] was 97%; in test [3] it was 97% (inactive); in test [4] it was 111% (inactive); in test [5] it was 100% (inactive); in test [6] (setting [9]), 87.3%; in test [6] (setting [10]), 100%. Moreover, in test [2], the Her2 level was 112% (inactive). Besides, in test [6] (H69AR cells + 2 uM doxorubicin), the differential viability (reversal) was 12.8% (inactive). Moreover, the values for the inhibition in test [7] and in test [8] were -6.13% (inactive) and -4.26% (inactive), respectively.
`CC1(C)CNC(=O)c2sc(N3CCOCC3)nc2C1`: the viability in test [1] is 114%; in test [3], 114% (inactive); in test [4], 67.9% (inactive); in test [5], 77.3% (inactive); in test [6] (setting [9]), 82%; in test [6] (setting [10]), 77.3%. In test [2], the Her2 level was 87% (inactive). Also, in test [6] (H69AR cells + 2 uM doxorubicin), the differential viability (reversal) is -4.71% (inactive). The inhibition is -3.82% (inactive) in test [7] and 1.27% (inactive) in test [8].
Consider `NC(=O)c1c(NC(=O)CSc2nnc(-c3ccco3)n2-c2ccccc2)sc2c1CCC2`, for which the viability was 76% in test [1]; 76% (inactive) in test [3]; 56.5% (inactive) in test [4]; 28.9% (active) in test [5]; 66.8% in test [6] (setting [9]); 28.9% in test [6] (setting [10]). Besides, the Her2 level in test [2] is 68% (inactive). The differential viability (reversal) in test [6] (H69AR cells + 2 uM doxorubicin) is -37.9% (inactive). Also, the results for the inhibition in test [7] and in test [8] were -4% (inactive) and 35.7% (active), respectively.
As for `CCC(C)(C)n1nnnc1C(c1ccncc1)N1CCN(c2cccc(OC)c2)CC1` (stereo not given), the viability in test [1] was 77.5%; in test [3], 77.5% (inactive); in test [4], 91.9% (inactive); in test [5], 85.3% (inactive); in test [6] (setting [9]), 85.8%; in test [6] (setting [10]), 85.3%. Moreover, the Her2 level in test [2] is 82.5% (inactive). For the same compound, in test [6] (H69AR cells + 2 uM doxorubicin), the differential viability (reversal) is -0.525% (inactive). Besides, the inhibition in test [7] was -2.67% (inactive); in test [8], 4.26% (inactive).
For the compound `CNC(=O)CN(c1cc(C)ccc1OC)S(=O)(=O)c1ccc(C)cc1`, the viability in test [1] is 93%; in test [3], 93% (inactive); in test [4], 108% (inactive); in test [5], 103% (inactive); in test [6] (setting [9]), 100%; in test [6] (setting [10]), 103%. For the same compound, in test [2], the Her2 level was 113% (inactive). In test [6] (H69AR cells + 2 uM doxorubicin), the differential viability (reversal) is 2.79% (inactive). The results for the inhibition in test [7] and in test [8] were -2.93% (inactive) and -7.58% (inactive), respectively.
As for `CCn1cc(C(=O)Nc2cc3c(cc2NC(C)=O)OCCO3)c(=O)c2ccc(C)nc21`, the viability was 96.5% in test [1]; 96.5% (inactive) in test [3]; 106% (inactive) in test [4]; 91% (inactive) in test [5]; 95% in test [6] (setting [9]); 91% in test [6] (setting [10]). In test [2], the Her2 level is 100% (inactive). Besides, the differential viability (reversal) in test [6] (H69AR cells + 2 uM doxorubicin) is -4.02% (inactive). Besides, the inhibition is -6.13% (inactive) in test [7] and 0.48% (inactive) in test [8].
With `O=C(O)C1CC=CCC1C(=O)Nc1cc(Cl)ccc1Cl` (stereo not given), the viability was 86% in test [1]; 86% (inactive) in test [3]; 81.2% (inactive) in test [4]; 93.5% (inactive) in test [5]; 84.7% in test [6] (setting [9]); 93.5% in test [6] (setting [10]). The Her2 level in test [2] is 100% (inactive). In addition, in test [6] (H69AR cells + 2 uM doxorubicin), the differential viability (reversal) is 8.81% (inactive). The inhibition in test [7] is 0% (inactive); in test [8], -0.82% (inactive).
Turning to `CCCNc1nc2c(c(=O)n(C)c(=O)n2C)n1Cc1cccc(C)c1`, the viability in test [1] is 87.5%; in test [3] it was 87.5% (inactive); in test [4] it was 83.7% (inactive); in test [5], 95.6% (inactive); in test [6] (setting [9]), 101%; in test [6] (setting [10]), 95.6%. Further, the Her2 level in test [2] was 85% (inactive). Also, the differential viability (reversal) in test [6] (H69AR cells + 2 uM doxorubicin) was -5.19% (inactive). The figures for the inhibition in test [7] and in test [8] were -4.25% (inactive) and -3.97% (inactive), respectively.
As for `COC(=O)CCCCCNc1ccc(C(=O)OC)cc1N`, the viability in test [1] is 107%; in test [3], 107% (inactive); in test [4], 98.5% (inactive); in test [5] it was 91.5% (inactive); in test [6] (setting [9]), 85.4%; in test [6] (setting [10]) it was 91.5%. Also, the Her2 level in test [2] was 86% (inactive). Besides, in test [6] (H69AR cells + 2 uM doxorubicin), the differential viability (reversal) is 6.14% (inactive). Besides, the results for the inhibition in test [7] and in test [8] were -7.16% (inactive) and -6.5% (inactive), respectively.
